Measurements from different studies.
Organism: Severe acute respiratory syndrome coronavirus 2

Compound	effect on	mode	technique	cell line	concentration	time	inhibition [%]
C[C@@H]1O[C@@H](OC[C@H]2O[C@@H](Oc3c(-c4ccc(OCCO)c(OCCO)c4)oc4cc(OCCO)cc(O)c4c3=O)[C@H](O)[C@@H](O)[C@@H]2O)[C@H](O)[C@H](O)[C@H]1O	viral replication			Vero C1008	50 µM		3
C=C[C@@](C)(/C=C/c1ccc(O)cc1)CCC=C(C)C	cytopathic effect			Vero C1008	100 µM		0
O=C(Nc1ccc(C(F)(F)F)cc1)c1cc(Cl)c(F)cc1O	viral replication	inhibitor		Vero C1008	1 µM		90
O=C(O[C@@H]1Cc2c(O)cc(O)cc2O[C@@H]1c1cc(O)c(O)c(O)c1)c1cc(O)c(O)c(O)c1	cytopathic effect			Vero C1008	25 µM		25
Cc1ccc(NC(=O)c2cc3c(=O)n4cccc(C)c4nc3n2C)cc1Cl	viral replication			Vero	1 µM		87.3
O=c1[nH]c(=O)n([C@@H]2O[C@H](CO)[C@@H](O)[C@@H]2O)cc1/C=C/Br	viral replication	inhibitor		Vero C1008	1 µM		52.6
CC[C@H](C)[C@@H]1NC(=O)[C@@H](C)NC(=O)[C@H](C(C)C)NC(=O)C[C@H](/C=C/c2ccccc2)OC(=O)[C@H](C(C)C)NC1=O	viral replication	inhibitor		Calu-3	50 µM		3.01
C/C=C(/C)C(=O)O[C@H]1C(C)=C[C@]23C(=O)[C@@H](C=C(CO)[C@@H](O)[C@]12O)[C@H]1[C@@H](C[C@H]3C)C1(C)C	viral replication	inhibitor		Vero C1008	1 µM		47.4
Cn1c(C(=O)Nc2ccc(Cl)cc2)cc2c(=O)n3ccccc3nc21	viral replication			Vero	0.1 µM		37.7
CC1=C(C/C=C(\C)CC/C=C(\C)Cc2ccc(F)c3ccccc23)C(=O)c2ccccc2C1=O	viral replication	inhibitor		VeroE6/TMPRSS2	100 µM	72 h	43
O=C(O)C1=CC(=C(c2ccc(O)c(C(=O)O)c2)c2ccc(O)c(C(=O)O)c2)C=CC1=O	viral replication			Vero C1008	50 µM		80
CCOC(=O)c1ccc(C#Cc2ccc3c(c2)C(C)(C)CCS3)nc1	viral replication	inhibitor		Vero C1008	1 µM		49.9
O=C(CCCN1CCC(O)(c2ccc(Cl)cc2)CC1)c1ccc(F)cc1	viral replication			Vero C1008	50 µM		3
Cc1cccn2c(=O)c3cc(C(=O)Nc4ccc(N(C)C)cc4)n(C)c3nc12	viral replication			Vero	10 µM		94.2
C[C@@H]1O[C@@H](O[C@H]2[C@H](O[C@H]3CC[C@]4(C)[C@H]5CC=C6[C@@H]7CC(C)(C)CC[C@]7(C(=O)OCc7ccccc7)CC[C@@]6(C)[C@]5(C)CC[C@H]4C3(C)C)O[C@H](CO)[C@@H](O[C@@H]3O[C@@H](C)[C@H](O)[C@@H](O)[C@H]3O)[C@@H]2O)[C@H](O)[C@H](O)[C@H]1O	viral replication			293T/ACE2	20 µM		83.6
CC1(C)CCC(C)(C)c2cc(C#Cc3ccc(C(=O)O)cc3)ccc21	viral replication	inhibitor		Vero C1008	1 µM		56.1
COC(=O)C[C@@H]1OO[C@@](C)(/C(C)=C/C=C/Cc2ccccc2)C[C@H]1C	viral replication	inhibitor		Calu-3	50 µM		4.15

Compound	effect on	mode	technique	cell line	concentration	time	inhibition [%]
O=C(/C=C/c1ccc(O)c(O)c1/C=C/c1ccc(O)c(O)c1)O[C@H](Cc1ccc(O)c(O)c1)C(=O)O	cytopathic effect			Vero C1008	6.25 µM		0
Cc1cc(O)c(C=O)c2c1C(=O)Oc1c(cc3c(c1C)C(=O)CC(C)(C)O3)O2	viral replication	inhibitor		Calu-3	50 µM		99.5
Cn1c(C(=O)Nc2ccc3c(c2)OCCO3)cc2c(=O)n3ccccc3nc21	viral replication			Vero	1 µM		74.7
CCN(CC)CCCC(C)Nc1ccnc2cc(Cl)ccc12 (stereo not shown)	viral replication	inhibitor		Vero C1008	1 µM		48.7
C=C1C[C@H]2[C@@](C)(C(=O)C(O)=C3C(C)(C)C(=O)CC[C@@]32C)[C@@H]2C(=O)O[C@@](C)(C(=O)OC)C(=O)[C@@]12C	viral replication	inhibitor		Calu-3	50 µM		82.1
Br.CN=c1nc(-c2ccc(OC)c(OC)c2)n(-c2ccc(F)cc2)s1	viral replication	inhibitor	qPCR	Vero C1008	50 µM	24 h	35.6
CC(C)CC(NC(=O)OCc1ccccc1)C(=O)NC(C(=O)NCC(=O)C=[N+]=[N-])C(C)C (stereo not shown)	viral replication	inhibitor		Vero C1008	1 µM		95.8
NCC[C@H](O)C(=O)N[C@@H]1C[C@H](N)[C@@H](O[C@H]2O[C@H](CN)[C@@H](O)[C@H](O)[C@H]2O)[C@H](O)[C@H]1O[C@H]1O[C@H](CO)[C@@H](O)[C@H](N)[C@H]1O	viral replication			Vero C1008	50 µM		3
CCCc1c(C(C)C)cc(C(C)C)c(C(C)O)c1-c1ccc(F)cc1 (stereo not shown)	viral replication	inhibitor		Vero C1008	1 µM		52.8
CC1=C(C/C=C(\C)CC/C=C(\C)Cc2ccc3ccccc3c2)C(=O)c2ccccc2C1=O	viral replication	inhibitor		VeroE6/TMPRSS2	100 µM	72 h	39
CCc1ccc(NC(=O)c2cc3c(=O)n4ccccc4nc3n2C)cc1	viral replication			Vero	0.1 µM		51.5
O=C(O)c1cnc2n1CCc1ccccc1C2=C1CCN(CCc2ccc(OCc3ccc4ccccc4n3)cc2)CC1	viral replication	inhibitor		Vero C1008	1 µM		50.3
Oc1c(I)cc(Cl)c2cccnc12	viral replication	inhibitor		Vero C1008	30 µM		91.8
COc1ccc(C[C@@H]2c3cc(Oc4cc(C[C@@H]5c6cc(O)c(OC)cc6CCN5C)ccc4O)c(OC)cc3CCN2C)cc1	cytopathic effect	inhibitor		Vero C1008	25 µM		0
O=C(Nc1ccccc1F)c1cc2c(=O)n3ccccc3nc2n1Cc1ccccc1	viral replication			Vero	1 µM		92.3
CC(C)=CCc1c(O)ccc(C(=O)/C=C/c2ccc(O)cc2)c1O	cytopathic effect	inhibitor		Vero C1008	50 µM		0
CC(=O)c1cccc(NC(=O)c2cc3c(=O)n4ccccc4nc3n2C)c1	viral replication			Vero	10 µM		96.4
